Source: PubChem
Compounds with a hit are over-represented: about 5.1% of the library has one in this group of screens.
APP 5'UTR act: APP 5'UTR luciferase reporter activation | 190,000 compounds, 1% hits | activation, % at 2 µM | AID 1276 | SH-SY5Y APP 5'UTR luciferase reporter, luminescence; zero percent = DMSO vehicle wells;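 active means activation above a set limit, based on mean plus 3 SD of controls, cut at about 140% in these data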
STAT1 act: increases IFN-gamma driven STAT1 reporter signal. NIH 3T3 STAT1-luciferase reporter, luminescence; 100% = IFN-gamma alone, no compound. activation (% of control), % at 5.5 µM. 200,000 compounds, 2.6% hits. AID 932;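 active means activation above the screen-wide mean activation plus 3 SD, cut at about 130% in these data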
STAT1 inh: inhibitors of IFN-gamma induced STAT1 signaling. NIH 3T3 STAT1-luciferase reporter, luminescence. inhibition, % at 5.5 µM. 200,000 compounds, 0.35% hits;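 active means inhibition above a set limit, the mean inhibition across all tested compounds plus 3 SD, cut at about 34% in these data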
STAT3 blocker: reduces IL-6 driven STAT3 reporter signal | AID 862 | inhibition, % at 5.5 µM | U3A cells, IL-6 STAT3-luciferase reporter, luminescence; host cell line lacks STAT1 | 190,000 compounds, 0.89% hits;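 active means inhibition above the mean inhibition across all screened compounds plus 3 SD, cut at about 44% in these data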
NF-kB neuron act: compounds increasing NF-kB expression in human neuronal cells | fold change at 12.5 µM | 190,000 compounds, 1.6% hits | NF-kB reporter expression; active compounds read high; in the data active means fold change above about 3.3
STAT3 activator: increases IL-6 driven STAT3 reporter signal | 190,000 compounds, 0.91% hits | U3A cells, IL-6 STAT3-luciferase reporter, luminescence; 100% = signal with IL-6 EC80 alone | activation (% of control), % at 5.6 µM;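 active means activation above the screen-wide mean of compound activation plus 3 SD, cut at about 130% in these data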
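Material: human U3A cells carrying STAT3-luciferase construct. Measured by: reporter luminescence signal. Timing: compound 1 h, then IL-6 6 h at 37 °C.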
A number is an active result; - = inactive; . = not tested or not shown.

SMILES | APP 5'UTR act | STAT1 act | STAT1 inh | STAT3 blocker | NF-kB neuron act | STAT3 activator
O=C(CSc1nnc(-c2cccc(Cl)c2)o1)Nc1ccc2c(c1)OCCO2 | 159 | - | - | - | - | -
COC1=C(Nc2ccccc2)C(=O)c2ccccc2C1=O | - | - | - | - | - | 134.5
COc1ccc(C(=O)CSc2nnc(CN3CCCC3)n2-c2ccc(F)cc2)c(OC)c1 | - | - | - | - | - | -
CCNC(=O)COC(=O)c1sccc1C | - | - | - | - | - | -
CC(C)(C)NC(=S)NC(=O)C12CCC3CC(CC(C3)C1)C2 | - | - | - | - | - | -
O=C(CSc1nnc2c(Cl)cc(C(F)(F)F)cn12)N(Cc1ccccc1)Cc1ccccc1 | - | - | - | - | - | -
CC(=O)Nc1ccc([C@H]2[C@H](C)CC[C@H]3C(=O)N4[C@@H](CC[C@@H](C)[C@@H]4c4ccc(NC(C)=O)cc4)C(=O)N32)cc1 | - | - | - | - | - | -
NNC(=O)CN1CCCc2ccccc21 | - | 148 | - | - | - | -
CCc1ccc(C(=O)Nc2cc(C)ccc2F)s1 | - | 131.6 | - | - | - | -
Cc1ccc(-c2nc(CN3CCCCC3)cc(CN3CCCCC3)c2O)cc1 | - | - | - | - | - | -
CC(=O)c1ccc(NC(=O)c2noc3c2CCC3)cc1 | 138 | - | 53 | 66 | 4.8 | -
CCN(CC(=O)Nc1cccc(C(C)=O)c1)S(=O)(=O)c1ccc(C)cc1 | - | - | - | - | - | -
O=C(O)c1ccc(N2CC3CC(C2)c2cccc(=O)n2C3)c(NC(=S)Nc2ccc(Br)cc2)c1 (stereo not given) | - | - | - | - | 3.9 | -
Cc1cccc(NC(=O)c2ccc3ccccc3n2)c1C | 211 | 134 | - | - | 9.1 | 142
CCN(CC)CCCN1CC(O)=C(c2nc3ccccc3s2)C1=N | - | - | - | - | - | -
Cc1cccc(CSc2cn(CC(=O)N3CCOCC3)c3ccccc23)c1 | - | 129 | - | - | - | -
Cc1ccc([N+](=O)[O-])cc1-c1ccc(/C=C(\C#N)c2[nH]nc(N)c2C#N)o1 | - | 140 | - | - | - | -
CCSC1=N/C(=C/c2ccsc2)C(=O)N1c1ccccc1 | - | - | - | - | - | -
Cn1c(Cl)c(C(=O)Nc2ccccc2)c2ccccc21 | - | - | - | - | - | 157.6
S=C(NCCc1ccccc1)NC1CCCCCC1 | - | 137.0 | - | - | - | -
Cc1nc(NC(=O)Nc2ccc(Cl)cc2)sc1C | - | 143 | - | - | - | -
C=CCC1(CC=C)CCCN1C(=O)CC1C(=O)NCCN1Cc1ccc(OC)c(OC)c1 (stereo not given) | - | - | - | - | - | -
CCC(C)C(=O)N1CCc2cc(-c3csc(N)n3)ccc21 (stereo not given) | - | 132.1 | - | - | - | -
COC(=O)c1sc(=S)sc1C(=O)OC | - | - | - | - | - | -
CC(=O)N1CCN(c2ccccc2NC(=O)COc2ccc(Cl)cc2Cl)CC1 | - | - | - | - | - | -
SMILES | APP 5'UTR act | STAT1 act | STAT1 inh | STAT3 blocker | NF-kB neuron act | STAT3 activator
O=C(Nc1nc2ccccc2[nH]1)c1ccccc1F | - | - | 78 | 101 | - | -
Cc1cc(NC(=O)CSc2ccc(-c3nc4cc(C)c(C)cc4[nH]3)cn2)no1 | - | - | - | - | - | -
O=C(Nc1ccncc1)Nc1ccccn1 | - | - | - | - | - | -
O=C(/C=C/Sc1ccccc1)c1ccc(Cl)cc1 | - | - | - | - | 6.25 | -
CC(=O)Cn1cnc2sc(-c3ccccc3)cc2c1=O | - | 144.8 | - | - | 3.74 | -
Cc1nc(SCC(=O)Nc2nc3ccccc3s2)c(C#N)c(C)c1C | - | - | 57.9 | 87.7 | - | -
O=C(Nc1nccs1)c1sc2ccccc2c1Cl | 234.5 | - | - | - | 7.01 | -
CC(C)c1ccc(/C=N/NC(=O)CC(=O)NCc2ccccc2)cc1 | - | - | - | - | - | -
COc1ccc(NC(=O)c2ccccn2)cc1OC | - | - | - | - | - | -
Cn1c(CNc2ccccc2)nc2ccccc21 | - | 132 | - | - | - | -
Cc1ccc(NC(=O)CSCc2ccco2)cc1 | - | 129 | - | - | - | -
CCCCCNC(=O)c1c[nH]c2ccc(S(=O)(=O)N3CCC4(CC3)OCCO4)cc2c1=O | - | - | - | - | - | -
O=C(NC(c1ccc(Cl)cc1)c1c(O)ccc2ccccc12)c1ccccc1 (stereo not given) | - | - | - | - | - | -
NC(=O)c1sc2nc(-c3ccco3)ccc2c1N | - | 131 | - | - | - | -
Fc1cccc(/C=N/Nc2nc3ccccc3[nH]2)c1 | - | 141 | - | - | - | -
CCN(CC)C(=O)Oc1ccc2ccccc2c1Br | - | 135 | - | - | - | -
O=C(NC(=S)Nc1ccc2c(c1)OCCO2)c1ccccc1 | 179 | - | - | - | 4.7 | -
CCOC(=O)N1CCN(C(=O)CCCOc2ccccc2)CC1 | - | - | - | - | - | -
Cc1ccnc(SCC(=O)c2ccc(Br)cc2)c1C#N | - | 146 | - | - | - | -
O=S(=O)(Nc1nc2c(s1)CCCC2)c1ccc(F)cc1 | - | - | - | - | - | -
Cc1nn(Cc2ccccc2)c2sc(C(=O)N3CCN(Cc4ccc5c(c4)OCO5)CC3)cc12 | - | - | - | - | - | -
C/C(CC(=O)NC(C)(C)C)=N\NC(=O)c1ccccc1N | - | 129 | - | - | - | -
COc1cc(OC)cc(C(=O)N=c2sc3ccccc3n2C)c1 | 146 | 139 | - | - | - | -
COc1ccc(N/C=C2\CCc3ccccc3C2=O)cc1 | 155.7 | - | 76.0 | 90.3 | - | -
Oc1cccc(Oc2ncc(C(F)(F)F)cc2Cl)c1 | - | - | - | - | - | -
SMILES | APP 5'UTR act | STAT1 act | STAT1 inh | STAT3 blocker | NF-kB neuron act | STAT3 activator
Cc1nnsc1NC(=O)OCc1ccc(C(C)(C)C)cc1 | - | - | - | 65 | - | -
CC[n+]1c(/C=C2/C=C(C)CC(C)(C)C2)sc2ccc(OC)cc21 | - | - | - | 58 | - | -
O=C(Nc1nc2ccccc2[nH]1)c1cc2ccccc2o1 | 263 | - | - | - | 5.5 | -
Cc1cc2nc(-c3cccnc3SCC(=O)NCc3ccco3)[nH]c2cc1C | - | - | - | - | 5.27 | -
C#CCN1C(=O)S/C(=C/C=C/c2ccc(N(C)C)cc2)C1=O | - | 136 | - | - | - | -
Cc1cc(C(=O)Nc2cccc(C(=O)O)c2)oc1C | - | - | 55 | 87 | 7 | -
CC(C)(CNC(=S)NCCc1ccccc1)CNC(=S)NCCc1ccccc1 | - | - | - | - | - | -
COc1ccc(CCNc2nc(C)nc3c2oc2ccccc23)cc1OC | - | - | - | - | - | -
CSc1ccc(/C=C/c2ccc3cccc(O)c3n2)cc1 | 173 | - | - | - | 6.2 | -
Cc1c(OCc2ccc([N+](=O)[O-])cc2)ccc2c3c(c(=O)oc12)CCC3 | 192 | - | - | - | - | -
COc1ccc(-n2ncc3c(NCCCN4CCOCC4)ncnc32)cc1 | - | 135 | - | - | - | -
Cc1ccc(OC(=O)c2ccc(Br)o2)cc1 | - | - | - | - | - | -
O=C(COc1ccccc1)Nc1ccncc1 | - | - | - | - | - | -
